Consider eight molecules from paper PMC12010439 (Cell, 2024).

Experiment [1] concerns eight cell lines representing different cancer types. Put plainly: Drug response viability assay. It counts as cell-based. To be noted: 48 h.
Experiment [2] relates to HT29 colon cancer cell line xenografts. Put plainly: HT29 colon cancer cell line xenograft treated with alvespimycin. To be noted: alvespimycin 50 mg/kg intraperitoneally daily, N = 9. It is filed as in vivo, BALB/c nude mice. Put shortly:
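Female BALB/c nude mice, 4–6 weeks old, received 5×10^6 HT29 cells in 100 μL PBS subcutaneously in the dorsal flank. On day 0 they were randomised to vehicle (2% DMSO in PBS) or test compound at 50 mg/kg i.p. daily, N = 9 per group, and sacrificed 7 days later. Tumours were measured by caliper every 1–3 days; volume = (width)2 × length × 0.52; mean ± sd.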

A further experiment has as its system UCEC tumors. To be noted: cited from earlier work.
Experiment [3] relates to T cells of HLA-A*02 healthy donors. Description: IFN-γ ELISpot assay. It is filed as cell-based, human.
Where [4] appears, read: CD8+ T cell cultures of donor US1 with HLA-A*02:11, peptide 12.5 μg/mL, about 16 hrs (BCM).
[5] abbreviates: donor CN1 with HLA-A*02:01, peptide 10 μg/mL, 20h co-culture (Fudan).

Broadly, the IC50 is the concentration at which inhibition is half-maximal. Low readings indicate higher potency, high ones lower potency. Turning to `CO[C@H]1/C=C\C=C(/C)C(=O)NC2=CC(=O)C(NCCN(C)C)=C(C[C@@H](C)C[C@H](OC)[C@H](O)[C@@H](C)/C=C(\C)[C@@H]1OC(N)=O)C2=O` [alvespimycin], the IC50 in experiment [1] is less than 1000 nM. In experiment [2], the tumor regression result is given as “began to induce tumor regression after seven days of treatment”.
For `COc1cccc2c1C(=O)c1c(O)c3c(c(O)c1C2=O)C[C@@](O)(C(=O)CO)C[C@@H]3O[C@H]1C[C@H](N)[C@H](O)[C@H](C)O1` [doxorubicin], the overall response rate in the experiment on UCEC tumors (unselected UCEC patients) is recorded as 16%.
In the case of `O=C1c2c(O)ccc(O)c2C(=O)c2c(NCCNCCO)ccc(NCCNCCO)c21` [mitoxantrone], the clinical activity result in the experiment on UCEC tumors (UCEC tumors among unselected patients) was “lack clinical activity”.
As for `C=CCNC1=C2C[C@@H](C)C[C@H](OC)[C@H](O)[C@@H](C)/C=C(\C)[C@H](OC(N)=O)[C@@H](OC)/C=C\C=C(/C)C(=O)NC(=CC1=O)C2=O` [tanespimycin], the IC50 in experiment [1] is less than 1000 nM.
Consider CILESLFRAV [PEP4], for which, in experiment [3] (setting [4]), the “T cell reactivity, IFN-γ ELISpot” value is given as “strong reactivity”.
As to FSYAWPFYNPV [PEP28], in experiment [3] (setting [5]), the “T cell reactivity, IFN-γ ELISpot” value is “strong reactivity”.
For MMGLYDGMEHL [PEP17], the “T cell reactivity, IFN-γ ELISpot” value in experiment [3] (setting [4]) is given as “strong reactivity”.
In the case of YLVERQLQEI [PEP40], the “T cell reactivity, IFN-γ ELISpot” value in experiment [3] (setting [5]) is reported as “strong reactivity”.
